From ChEMBL document CHEMBL1157246, “Cytotoxic isomalabaricane triterpenes from the marine sponge Rhabdastrella globostellata” (2006)
Calls of active or inactive are those of the source. No cut-off for these calls is given here.

What was measured:
Saccharomyces cerevisiae [1] = test: Antifungal activity against Saccharomyces cerevisiae after 24 hrs by agar diffusion assay; format: functional, organism-based
In short: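 S. cerevisiae was inoculated on YPD agar, and MeOH-dissolved compounds were applied on 5 mm disks. Inhibition zones were recorded after 24 h at 27 °C, with nystatin 5 µg as positive control.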

L5178Y [2] = test: Cytotoxicity against mouse L5178Y cells at 10 ug/mL after 72 hrs by MTT assay; format: functional
In short: (§1)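 Exponentially growing cells (3750 per well) were exposed to samples from EtOH 96% stocks for 72 h at 37 °C in 5% CO2. MTT (20 µL of 5 mg/mL in PBS, pH 7.4) was added for 3 h 45 min, then formazan was released with DMSO and read at 520 nm. Survival % was taken relative to untreated cells, with media containing 0.1% EGMME/DMSO as controls. Assays were run in triplicate and repeated three times.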

L5178Y [3] = test: Cytotoxicity against mouse L5178Y cells at 3 ug/mL after 72 hrs by MTT assay; format: functional; in short: as §1
L5178Y [4] = test: Cytotoxicity against mouse L5178Y cells after 72 hrs by MTT assay; format: functional; in short: as §1
HeLa [5] = test: Cytotoxicity against human HeLa cells at 10 ug/mL after 72 hrs by MTT assay; format: functional; in short: as §1
HeLa [6] = test: Cytotoxicity against human HeLa cells at 3 ug/mL after 72 hrs by MTT assay; format: functional; in short: as §1
HeLa [7] = test: Cytotoxicity against human HeLa cells after 72 hrs by MTT assay; format: functional; in short: as §1
PC-12 [8] = test: Cytotoxicity against rat PC12 cells at 10 ug/mL after 72 hrs by MTT assay; format: functional; conditions: PC-12, 72 h; in short: as §1
PC-12 [9] = test: Cytotoxicity against rat PC12 cells at 3 ug/mL after 72 hrs by MTT assay; format: functional; conditions: PC-12, 72 h; in short: as §1
PC-12 [10] = test: Cytotoxicity against rat PC12 cells after 72 hrs by MTT assay; format: functional; in short: as §1
Escherichia coli [11] = test: Antibacterial activity against Escherichia coli DSM10290 at 10 ug after 24 hrs by agar diffusion assay; format: functional; conditions: read-out: IZ
In short: (§2)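 Disks (5 mm) impregnated with compound dissolved in MeOH were laid on LB agar plates seeded with B. subtilis DSM2109 or E. coli DSM10290. Inhibition zones were read after 24 h at 37 °C. Streptomycin and gentamycin, 5 µg each, served as positive controls.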

HeLa [12] = test: Cytotoxicity against human HeLa cells at 30 ug/mL after 72 hrs by MTT assay; format: functional, cell-based; in short: as §1
PC-12 [13] = test: Cytotoxicity against rat PC12 cells at 30 ug/mL after 72 hrs by MTT assay; format: functional, cell-based; in short: as §1
Bacillus subtilis [14] = test: Antibacterial activity against Bacillus subtilis DSM2109 at 10 ug after 24 hrs by agar diffusion assay; format: functional; conditions: read-out: IZ; in short: as §2
Bacillus subtilis [15] = test: Antibacterial activity against Bacillus subtilis DSM2109 at 5 ug after 24 hrs by agar diffusion assay; format: functional; conditions: read-out: IZ; in short: as §2
Escherichia coli [16] = test: Antibacterial activity against Escherichia coli DSM10290 at 5 ug after 24 hrs by agar diffusion assay; format: functional; conditions: read-out: IZ; in short: as §2
Saccharomyces cerevisiae [17] = test: Antifungal activity against Saccharomyces cerevisiae at 5 ug after 24 hrs by agar diffusion assay; format: functional, organism-based
In short: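 Paper disks (5 mm diameter) loaded with test material dissolved in MeOH were placed on YPD agar plates inoculated with S. cerevisiae. After 24 h of incubation at 27 °C, the zone of inhibition (mm) was recorded.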

With CC(=O)O[C@@H]1CC[C@@]2(C)[C@@H](CC[C@]3(C)/C(=C(C)/C=C/C=C(\C)C(CC=C(C)C)O[C@@H]4OC[C@H](O)[C@H](O)[C@@H]4O)C(=O)C[C@@H]23)C1(C)C (some centres not stated) the Activity (Saccharomyces cerevisiae [1]) was “inactive”, the inhibition at 10 µg/mL (L5178Y [2]) was 100% and the inhibition at 3 µg/mL (L5178Y [3]) was 100%. It also gave an ED50 (L5178Y [4]) of 0.22 nmol, an inhibition at 10 µg/mL (HeLa [5]) of 56% and an inhibition at 3 µg/mL (HeLa [6]) of 0%. For the same molecule, the ED50 (HeLa [7]) was 22.76 nmol, the inhibition at 10 µg/mL (PC-12 [8]) was 38% and the inhibition at 3 µg/mL (PC-12 [9]) was 0%. It also gave an ED50 (PC-12 [10]) of 21.54 nmol.
For CC(C)=CCC(O[C@H]1OC[C@@H](O)[C@@H](O)[C@H]1O)/C(C)=C/C=C/C(C)=C1\C(=O)C[C@H]2[C@@]3(C)CC[C@@H](O)C(C)(C)[C@@H]3CC[C@]12C (some centres not stated), the Activity (Saccharomyces cerevisiae [1]) was “inactive”, the zone of inhibition at 10 µg/disc (Escherichia coli [11]) was 12 mm and the inhibition at 10 µg/mL (L5178Y [2]) was 100%. It also gave an inhibition at 3 µg/mL (L5178Y [3]) of 100%, an ED50 (L5178Y [4]) of 2.4 nmol and an inhibition at 10 µg/mL (HeLa [5]) of 100%. It also gave an inhibition at 3 µg/mL (HeLa [6]) of 26%, an ED50 (HeLa [7]) of 8.14 nmol and an inhibition at 10 µg/mL (PC-12 [8]) of 54%. For the same molecule, the inhibition at 3 µg/mL (PC-12 [9]) was 33% and the ED50 (PC-12 [10]) was 27.63 nmol.
In the case of COC(/C=C/C(C)=C/C=C/C(C)=C1/C(=O)C[C@H]2[C@@]3(C)CC[C@@H](O)[C@](C)(C(=O)O)[C@@H]3CC[C@]12C)C(C)(C)O (some centres not stated) [GLOBOSTELLATIC ACID D, G], the Activity (Saccharomyces cerevisiae [1]) is reported as “inactive”, the zone of inhibition at 10 µg/disc (Escherichia coli [11]) is reported as 10 mm and the inhibition at 10 µg/mL (L5178Y [2]) is reported as 100%. The inhibition at 3 µg/mL (L5178Y [3]) was 100%, the ED50 (L5178Y [4]) was 0.39 nmol and the inhibition at 10 µg/mL (HeLa [5]) was 25%. For the same molecule, the inhibition at 3 µg/mL (HeLa [6]) was 4%, the ED50 (HeLa [7]) was 46.69 nmol and the inhibition at 10 µg/mL (PC-12 [8]) was 42%. It also gave an inhibition at 3 µg/mL (PC-12 [9]) of 18% and an ED50 (PC-12 [10]) of 30.33 nmol.
In the case of C/C(C(=O)/C=C/C(C)=C/C=C/C(C)(C)O)=C1/C(=O)C[C@H]2[C@@]3(C)CC[C@@H](O)[C@](C)(C(=O)O)[C@@H]3CC[C@]12C [GLOBOSTELLATIC ACID F], the Activity (Saccharomyces cerevisiae [1]) is reported as “inactive”, the inhibition at 10 µg/mL (L5178Y [2]) is reported as 100% and the inhibition at 3 µg/mL (L5178Y [3]) is reported as 42%. The ED50 (L5178Y [4]) was 10.36 nmol, the inhibition at 10 µg/mL (HeLa [5]) was 0% and the inhibition at 3 µg/mL (HeLa [6]) was 0%. For the same molecule, the Activity (HeLa [12]) was “inactive”, the inhibition at 10 µg/mL (PC-12 [8]) was 0% and the inhibition at 3 µg/mL (PC-12 [9]) was 0%. For the same molecule, the Activity (PC-12 [13]) was “inactive”.
In the case of CCOC(/C=C/C(C)=C/C=C/C(C)=C1/C(=O)C[C@H]2[C@@]3(C)CC[C@@H](O)[C@](C)(C(=O)O)[C@@H]3CC[C@]12C)C(C)(C)O (some centres not stated) [GLOBOSTELLATIC ACID H, I], the Activity (Saccharomyces cerevisiae [1]) is reported as “inactive”, the zone of inhibition at 10 µg/disc (Escherichia coli [11]) is reported as 10 mm and the inhibition at 10 µg/mL (L5178Y [2]) is reported as 100%. For the same molecule, the inhibition at 3 µg/mL (L5178Y [3]) was 100%, the ED50 (L5178Y [4]) was 0.31 nmol and the inhibition at 10 µg/mL (HeLa [5]) was 23%. The inhibition at 3 µg/mL (HeLa [6]) was 8%, the ED50 (HeLa [7]) was 46.05 nmol and the inhibition at 10 µg/mL (PC-12 [8]) was 41%. It also gave an inhibition at 3 µg/mL (PC-12 [9]) of 16% and an ED50 (PC-12 [10]) of 28.07 nmol.
In the case of CCOC(/C=C/C(C)=C/C=C/C(C)=C1/C(=O)C[C@H]2[C@@]3(C)CC[C@@H](OC(C)=O)[C@](C)(C(=O)O)[C@@H]3CC[C@]12C)C(C)(C)O (some centres not stated) [GLOBOSTELLATIC ACID J, K], the Activity (Saccharomyces cerevisiae [1]) is reported as “inactive”, the inhibition at 10 µg/mL (L5178Y [2]) is reported as 100% and the inhibition at 3 µg/mL (L5178Y [3]) is reported as 24%. It also gave an ED50 (L5178Y [4]) of 8.28 nmol, an inhibition at 10 µg/mL (HeLa [5]) of 0% and an inhibition at 3 µg/mL (HeLa [6]) of 0%. For the same molecule, the Activity (HeLa [12]) was “inactive”, the inhibition at 10 µg/mL (PC-12 [8]) was 0% and the inhibition at 3 µg/mL (PC-12 [9]) was 0%. The Activity (PC-12 [13]) was “inactive”.
For CC(/C=C/C(O)C(C)(C)O)=C\C=C\C(C)=C1\C(=O)C[C@H]2[C@@]3(C)CC[C@@H](O)[C@](C)(C(=O)O)[C@@H]3CC[C@]12C (some centres not stated) [GLOBOSTELLATIC ACID L, M], the Activity (Saccharomyces cerevisiae [1]) was “inactive”, the inhibition at 10 µg/mL (L5178Y [2]) was 100% and the inhibition at 3 µg/mL (L5178Y [3]) was 100%. The ED50 (L5178Y [4]) was 0.92 nmol, the inhibition at 10 µg/mL (HeLa [5]) was 42% and the inhibition at 3 µg/mL (HeLa [6]) was 0%. The ED50 (HeLa [7]) was 27.87 nmol, the inhibition at 10 µg/mL (PC-12 [8]) was 30% and the inhibition at 3 µg/mL (PC-12 [9]) was 0%. The ED50 (PC-12 [10]) was 27.52 nmol.
With CC(=O)O[C@@H]1CC[C@@]2(C)[C@@H](CC[C@]3(C)/C(=C(\C)C(=O)/C=C/C(C)=C/C=C/C(C)(C)O)C(=O)C[C@@H]23)[C@@]1(C)C(=O)O [GLOBOSTELLATIC ACIDS A] the Activity (Saccharomyces cerevisiae [1]) was “inactive”, the inhibition at 10 µg/mL (L5178Y [2]) was 100% and the inhibition at 3 µg/mL (L5178Y [3]) was 100%. For the same molecule, the inhibition at 10 µg/mL (HeLa [5]) was 0%, the inhibition at 3 µg/mL (HeLa [6]) was 0% and the Activity (HeLa [12]) was “inactive”. For the same molecule, the inhibition at 10 µg/mL (PC-12 [8]) was 0%, the inhibition at 3 µg/mL (PC-12 [9]) was 0% and the Activity (PC-12 [13]) was “inactive”.
In the case of C/C(C(=O)/C=C/C(C)=C/C=C/C(C)(C)O)=C1/C(=O)C[C@H]2[C@@]3(C)CC[C@H](O)C(C)(C)[C@@H]3CC[C@]12C [GLOBOSTELLETIN], the Activity (Saccharomyces cerevisiae [1]) is reported as “inactive”, the zone of inhibition at 10 µg/disc (Bacillus subtilis [14]) is reported as 13 mm and the zone of inhibition at 5 µg/disc (Bacillus subtilis [15]) is reported as 12 mm. It also gave an inhibition at 10 µg/mL (L5178Y [2]) of 94%, an inhibition at 3 µg/mL (L5178Y [3]) of 66% and an ED50 (L5178Y [4]) of 5.34 nmol. The inhibition at 10 µg/mL (HeLa [5]) was 0%, the inhibition at 3 µg/mL (HeLa [6]) was 0% and the ED50 (HeLa [7]) was greater than 60 nmol. The inhibition at 10 µg/mL (PC-12 [8]) was 0%, the inhibition at 3 µg/mL (PC-12 [9]) was 0% and the Activity (PC-12 [13]) was “inactive”.
CN[C@@H]1[C@H](O[C@H]2[C@H](O[C@H]3[C@H](O)[C@@H](O)[C@H](N=C(N)N)[C@@H](O)[C@@H]3N=C(N)N)O[C@@H](C)[C@]2(O)C=O)O[C@@H](CO)[C@H](O)[C@H]1O [STREPTOMYCIN] showed a zone of inhibition at 5 µg/disc (Escherichia coli [16]) of 13 mm and a zone of inhibition at 5 µg/disc (Bacillus subtilis [15]) of 20 mm.
For NYSTATIN, the inhibition zone (IZ) (Saccharomyces cerevisiae [17]) was 12 mm.
